An excerpt weighted towards active compounds, which were near 1.4% of everything screened.
TDP2 inh – blocks human TDP2 phosphodiesterase activity. recombinant TDP2, T5PNP hydrolysis, p-nitrophenol absorbance 415 nm. inhibition, % at 12.8 µM. 0.34% of 370,000 active. AID 720702;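 active = inhibition above the mean of all tested compounds plus 3 SD, set per campaign, cut at about 25% in these data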;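 note: 0% = DMSO with enzyme and 100% = buffer with substrate but no TDP2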
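Evaluation: % inhibition relative to enzyme-containing and enzyme-free wells. Material: recombinant human TDP2. Benchmarks: enzyme-free and DMSO wells. Timing: enzyme reaction with compound for 2 h at 37 °C. Compound dosing: 12.8 µM only. Measured by: p-Nitrophenol epi absorbance. Reagent: T5PNP substrate at 5 mM, a TopII-DNA adduct mimic. Replication: single well per compound.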
GSTO1 inh – blocks human GSTO1 in RBBP9 counter-screen | P78417 | recombinant GSTO1, activity-based probe fluorescence polarization | inhibition, % at 5.96 µM | 1.1% of 300,000 active;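 active = inhibition above the campaign mean inhibition plus 3 SD, cut at about 35% in these data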;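 note: 0% = GSTO1-1 with DMSO and 100% = wells lacking GSTO1-1 enzyme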
PAD4 inh – inhibitors of human PAD4 | inhibition, % at 6.36 µM | Q9UM07 | recombinant PAD4, RCA probe fluorescence polarization | 0.41% of 330,000 active;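 active = percent inhibition above a cutoff equal to the mean of all tested compounds plus 3 SD, cut at about 15% in these data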;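 note: 0% = PAD4 with RCA probe and DMSO and 100% = probe without PAD4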
Target sequence (Q9UM07 whole entry, looked up): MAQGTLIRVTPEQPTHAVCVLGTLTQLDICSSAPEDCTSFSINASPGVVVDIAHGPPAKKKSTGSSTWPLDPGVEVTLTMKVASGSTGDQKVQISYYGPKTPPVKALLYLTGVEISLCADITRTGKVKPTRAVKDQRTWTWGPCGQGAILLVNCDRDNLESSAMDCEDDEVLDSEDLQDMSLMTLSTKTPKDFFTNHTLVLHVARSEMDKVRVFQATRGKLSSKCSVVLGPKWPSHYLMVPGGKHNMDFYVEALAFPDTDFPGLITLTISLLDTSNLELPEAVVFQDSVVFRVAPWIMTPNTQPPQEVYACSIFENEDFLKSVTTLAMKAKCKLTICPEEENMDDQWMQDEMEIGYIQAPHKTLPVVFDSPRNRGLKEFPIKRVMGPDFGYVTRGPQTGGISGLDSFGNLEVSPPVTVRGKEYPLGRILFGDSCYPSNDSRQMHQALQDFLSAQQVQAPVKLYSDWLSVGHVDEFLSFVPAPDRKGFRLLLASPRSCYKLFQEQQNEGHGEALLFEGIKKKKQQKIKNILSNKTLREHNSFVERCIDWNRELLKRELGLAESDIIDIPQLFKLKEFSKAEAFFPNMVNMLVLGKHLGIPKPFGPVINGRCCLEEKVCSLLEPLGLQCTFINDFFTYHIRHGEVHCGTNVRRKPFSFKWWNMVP
Fh CTSL1 inh – blocks F. hepatica cathepsin L1 in PFM18AAP counter-screen; recombinant F. hepatica cathepsin L1, Z-Leu-Arg-MCA fluorescence; inhibition, % at 5.96 µM; 0.49% of 300,000 active; AID 1906;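 active = inhibition above the mean of all tested compounds plus 3 SD, set per screening campaign, cut at about 17% in these data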;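 note: 0% = plate median of test compound wells and 100% = 1 µM Z-Phe-Ala-diazomethylketone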
PAD4 confirm – PAD4 (human) inhibition, confirmed; shares compounds with PAD4 inh; recombinant PAD4, RCA probe fluorescence polarization; inhibition, % at 6.36 µM; 28% of 1,200 active;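 active = mean inhibition across replicates above the hit cutoff set by the earlier primary screen, cut at about 15% in these data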;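 note: inhibitors block active-site labeling by the probe so polarization falls; 0% = PAD4 with probe and DMSO and 100% = probe without PAD4 enzyme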
TDP2 inh conf – human TDP2 inhibition, confirmation | recombinant human TDP2, absorbance read-out | shares compounds with TDP2 inh | inhibition, % at 12.8 µM | 22% of 1,100 active | AID 743263; in the data active = inhibition above about 25%;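 note: 0% = vehicle with enzyme and 100% = no enzyme buffer only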
Active calls of the source: *; x = not tested or not shown.

SMILES	TDP2 inh	GSTO1 inh	PAD4 inh	Fh CTSL1 inh	PAD4 confirm	TDP2 inh conf
COC(=O)CC[C@H](/C=C/C(=O)OC(C)(C)C)Sc1ccc(C(C)(C)C)cc1	-6.4	x	x	x	x	x
CN(C(=O)CSc1ncnc2sc(-c3ccccc3)cc12)C1CCS(=O)(=O)C1 (stereo unspecified)	15.5	-10.4	-4.3	1.1	x	x
COc1ccc(OC)c(/C=N/Nc2nncn2/N=C/c2cc(OC)ccc2OC)c1	66.9*	12.5	21.2*	3.6	4.3	6.8
CSCCC(c1nc2ccccc2[nH]1)n1c(/C=C/c2ccc(Cl)cc2)nc2ccccc21 (stereo unspecified)	-0.1	x	x	x	x	x
CC(=NNc1cc(C)c2ccccc2n1)c1ccccn1	2.1	x	x	x	x	x
COC(=O)c1c(Cl)c2n3ccccc3c(C)c(-c3ccccc3)c-2c1C(=O)OC	32.0*	28.9	15.6*	2.0	6.2	2.8
Cn1c(SCC(=O)N/N=C/C=C/c2ccco2)nc2ccccc21	3.0	7.7	51.7*	1.1	2.0	x
C[C@H]1C2CC(OC(=O)Nc3cccc(F)c3)C(C2)[C@H]2CCCCN21 (stereo partly specified)	9.7	x	x	x	x	x
CC1CCCC(NC(=O)COC(=O)c2ccc([N+](=O)[O-])s2)C1C (stereo unspecified)	31.8*	x	15.2*	x	7.2	36.8*
CN(C)CC(=O)N[C@@H]1C[C@@H]2O[C@@H](CO)CC[C@@H]2O[C@@H]1CCc1ccc(-c2ccc(F)cc2)cc1	4.3	x	x	x	x	x
CCONc1ncnc2nonc12	5.1	4.0	-0.1	2.8	x	x
O=c1oc2ccccc2cc1-c1nc2ccccc2o1	9.1	9.2	0.9	5.5	x	x
CCCCCCCCOc1ccc(C2OC34CCCCC3C(C#N)(C#N)C2(C#N)C(=N)O4)cc1 (stereo unspecified)	x	14.0	16.0*	4.0	9.1	x
COc1ccc(/C(O)=C2/C(=O)C(=O)N(CC3CCCO3)C2c2cccc(OC)c2)cc1 (stereo unspecified)	8.4	-0.2	-1.7	5.3	x	x
O=[N+]([O-])c1c(Nc2ccccn2)cc(Cl)c2nonc12	87.4*	-47.3	49.3*	8.5	-113.9	47.1*
O=C(O)c1ccc(S(=O)(=O)c2ccc3c(c2)C(=O)N(c2ccc(O)cc2)C3=O)cc1	38.0*	14.9	62.2*	1.3	3.8	6.7
O=C(NCCCc1ccccc1)O[C@@H]1CC[C@@]23CCCN2C(=O)CCC[C@H]3C1	-4.6	x	x	x	x	x
NC(=Nc1ccc(N)cc1)C(N)=Nc1ccc(N)cc1	50.8*	12.7	45.6*	-1.4	-3.6	-9.2
CN(C)CCNC(=O)C1(C)Cc2c(-c3cccc(C(F)(F)F)c3)ccnc2O1 (stereo unspecified)	5.0	x	x	x	x	x
Cc1nnc(N/N=C/c2c(Cl)cccc2Cl)n1N	52.2*	7.6	33.3*	1.5	7.5	-5.2
Fc1cc(F)c(CSc2nnc(-c3cccnc3)n2Cc2ccccc2)cc1F	7.3	x	x	x	x	x
CCCC1CCC2(CCCN2CCOC(=S)Nc2ccccc2Cl)CC1 (stereo unspecified)	-4.8	x	x	x	x	x
C=CCOc1ccc(C(c2c(C(=O)O)[nH]c3ccccc23)c2c(C(=O)O)[nH]c3ccccc23)cc1	15.5	19.6	-1.3	2.6	x	x
Cc1nnc(N/N=C\c2ccc(-c3ccccc3[N+](=O)[O-])o2)n1N	77.6*	36.2*	34.8*	-1.7	-5.4	20.4
CC(=O)Nc1ccc(NC2=C(Cl)C(=O)c3ccccc3C2=O)cc1	13.2	x	x	x	x	x
SMILES	TDP2 inh	GSTO1 inh	PAD4 inh	Fh CTSL1 inh	PAD4 confirm	TDP2 inh conf
CCCCCCCCN1C(=O)[C@@H](CC(=O)NCCc2ccccc2OC)C[C@@]2(C(=O)OC)C1=C[C@H](COCc1ccccc1)O[C@@H]2C	-0.8	x	x	x	x	x
CC1=NN(c2ccc(Cl)c(C(=O)O)c2)C(=O)C1	44.0*	72.2*	35.9*	0.8	-2.1	6.0
COc1cccc(N=CC2=C(O)CC(C)(C)CC2=O)c1	7.3	-3.4	1.3	1.2	x	x
COc1cc(N(C)C)ccc1C=c1c2ccccc2n2c1cc(-c1ccccc1)[n+]2C	10.2	x	x	x	x	x
O=C(O)C(Cc1ccc(O)cc1)N1C(=O)c2ccccc2C1=O (stereo unspecified)	3.6	0.5	1.3	-0.7	x	x
O=C(NC1=C(Nc2ccc(Cl)cc2)C(=O)c2ccccc2C1=O)c1ccccc1	4.8	32.0	-18.1	6.6	x	x
Cc1no[n+]([O-])c1COc1cccc(/C=N/Nc2nncn2N)c1	60.5*	18.2	32.3*	5.2	4.5	10.0
COc1ccc(C(C[N+](=O)[O-])c2c(C)[nH]n(-c3ccccc3)c2=O)cc1 (stereo unspecified)	75.0*	82.3*	17.3*	98.3*	11.5	68.8*
O=c1cc(-c2ccc(Cl)c(Cl)c2)[nH][nH]1	57.0*	19.1	51.2*	-0.7	-5.1	4.0
O=C(CSc1ccccc1)N1CCC(Oc2cccnc2)CC1	1.5	x	x	x	x	x
CN(C)CC(=O)N[C@H]1C[C@@H]2O[C@H](CO)CC[C@@H]2O[C@@H]1CCc1ccc(-c2ccc(F)cc2)cc1	-6.6	x	x	x	x	x
Cc1ccc(NC2=C(NCCO)C(=O)c3ccccc3C2=O)cc1	43.5*	48.8*	39.6*	8.4	-4.4	39.5*
CCOC(=O)NC(=O)/C(C#N)=C\Nc1sccc1C(=O)OC	-4.4	3.5	35.1*	-2.8	4.1	x
O=C1C(NS(=O)(=O)c2cccs2)=C(N2CCN(Cc3ccccc3)CC2)C(=O)c2ccccc21	39.6*	29.0	-14.9	-5.8	x	9.3
COc1ccc(C2/C=C\CN(C(=O)Nc3ccc(C(F)(F)F)cc3)CC(=O)N2Cc2ccc(F)cc2)cc1 (stereo unspecified)	x	-2.2	1.4	1.5	x	x
COc1cc(N)c(C(=O)c2nccc3cc(OC)c(OC)cc23)cc1OC	5.1	4.0	-0.5	-5.7	x	x
Fc1ccc(C[n+]2csc3ccccc32)cc1	8.5	9.4	20.8*	-0.2	33.8*	x
O=C(NC1CCCCCC1)c1ccc(Br)o1	8.3	-2.9	-2.8	1.4	x	x
Oc1cc(NCCN2CCOCC2)cc2cccnc12	31.5*	x	31.2*	x	11.7	12.9
CCc1ccc(S(=O)(=O)Nc2cc(SCC(=O)O)c(O)c3ccccc23)cc1	51.1*	84.3*	25.9*	-4.5	-3.9	34.8*
CCCCCCCCN1C(=O)[C@@H](CC(=O)NCc2cccs2)C[C@@]2(C(=O)OC)C1=C[C@H](C(C)C)O[C@@H]2C1CC1	-1.0	x	x	x	x	x
COc1cc(/C=N/Nc2nncn2/N=C/c2ccc(O)c(OC)c2)ccc1O	67.3*	18.5	43.2*	2.8	6.7	7.5
CCOC(=O)C1(C)C=C(Nc2ccc(O)cc2)C(=O)N1c1ccc(O)cc1 (stereo unspecified)	27.9*	89.2*	84.9*	8.8	5.9	17.4
COC(=O)C1=C(C(=O)OC)[C@@]2([C@@H](Cc3ccc(C)cc3)Nc3ccccc3)C=C[C@@H]1O2	7.3	x	x	x	x	x
CCOc1cc(N2CCOCC2)c(OCC)cc1NC(=O)CSc1ncccc1C(=O)O	29.6*	x	39.2*	x	1.9	5.5
C(=N\Nc1nncn1/N=C/c1ccco1)/c1ccco1	55.1*	-7.0	-6.3	0.4	x	0.5
COc1ccc(-c2cc(=O)[nH][nH]2)cc1	61.0*	23.6	55.9*	0.1	-4.9	-0.5
CC(=O)c1cc2cc(O)ccc2o1	-2.0	-0.8	0.2	5.7	x	x
Cc1[nH][nH]c(=O)c1C(c1ccc(-c2ccc(F)cc2)o1)c1c(C)[nH][nH]c1=O	59.9*	51.7*	48.0*	-7.2	-19.5	19.7

Screening results deposited in PubChem by The Scripps Research Institute Molecular Screening Center.
